Tests used:
Candida tropicalis = assay: Antifungal activity against Candida tropicalis ATCC 20336 at 25 mg/ml after 72 hrs by agar diffusion test; format: functional; settings: ATCC 20336, 72 h, read-out: DIZ
Summary of the method: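 Yeast grown on yeast peptone dextrose agar; wells cut in the seeded agar are filled with compound solution in DMSO. Read-out is the diameter of the clear inhibition zone.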

Micrococcus luteus [1] = assay: Antibacterial activity against Sarcina lutea ATCC 9341 at 20 mg/ml after 24 hrs by agar diffusion test; format: functional, organism-based
Summary of the method: (§1)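 Agar diffusion: bacteria grown 24 h at 37 °C on nutrient agar; wells cut in the seeded agar are filled with compound solution in DMSO. Read-out is the diameter of the clear zone around the application point.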

Micrococcus luteus [2] = assay: Antibacterial activity against Micrococcus luteus ATCC 9631 at 4 mg/ml after 24 hrs by agar diffusion test; format: functional, organism-based; summary of the method: as §1
Acinetobacter johnsonii [3] = assay: Antibacterial activity against Acinetobacter johnsonii ATCC 17909 at 20 mg/ml after 24 hrs by agar diffusion test; format: functional; summary of the method: as §1
Bacillus subtilis [4] = assay: Antibacterial activity against Bacillus subtilis ATCC 6633 at 20 mg/ml after 24 hrs by agar diffusion test; format: functional, organism-based; summary of the method: as §1
Priestia megaterium [5] = assay: Antibacterial activity against Bacillus megaterium NRRL 1353895 at 20 mg/ml after 24 hrs by agar diffusion test; format: functional, organism-based; summary of the method: as §1
Priestia megaterium [6] = assay: Antibacterial activity against Bacillus megaterium NRRL 1353895 at 4 mg/ml after 24 hrs by agar diffusion test; format: functional, organism-based; summary of the method: as §1
Acinetobacter johnsonii [7] = assay: Antibacterial activity against Acinetobacter johnsonii ATCC 17909 at 4 mg/ml after 24 hrs by agar diffusion test; format: functional; summary of the method: as §1
Bacillus cereus [8] = assay: Antibacterial activity against Bacillus cereus ATCC 11778 at 4 mg/ml after 24 hrs by agar diffusion test; format: functional, organism-based; summary of the method: as §1
Bacillus mycoides [9] = assay: Antibacterial activity against Bacillus mycoides DSMZ 274 at 4 mg/ml after 24 hrs by agar diffusion test; format: functional, organism-based; summary of the method: as §1
Micrococcus luteus [10] = assay: Antibacterial activity against Sarcina lutea ATCC 9341 at 4 mg/ml after 24 hrs by agar diffusion test; format: functional, organism-based; summary of the method: as §1
Bacillus [11] = assay: Antibacterial activity against Bacillus idosus B 241 at 20 mg/ml after 24 hrs by agar diffusion test; format: functional, organism-based; summary of the method: as §1
Bacillus cereus [12] = assay: Antibacterial activity against Bacillus cereus ATCC 11778 at 20 mg/ml after 24 hrs by agar diffusion test; format: functional, organism-based; summary of the method: as §1
Micrococcus luteus [13] = assay: Antibacterial activity against Micrococcus luteus ATCC 9631 at 20 mg/ml after 24 hrs by agar diffusion test; format: functional, organism-based; summary of the method: as §1
Bacillus subtilis [14] = assay: Antibacterial activity against Bacillus subtilis ATCC 6633 at 4 mg/ml after 24 hrs by agar diffusion test; format: functional, organism-based; summary of the method: as §1
Bacillus [15] = assay: Antibacterial activity against Bacillus idosus B 241 at 4 mg/ml after 24 hrs by agar diffusion test; format: functional, organism-based; summary of the method: as §1
Bacillus mycoides [16] = assay: Antibacterial activity against Bacillus mycoides DSMZ 274 at 20 mg/ml after 24 hrs by agar diffusion test; format: functional, organism-based; summary of the method: as §1

Compound `OC(Cn1cncn1)(Cn1cncn1)c1ccc(F)cc1F` [FLUCONAZOLE] has a zone of inhibition at 25000 µg/mL (Candida tropicalis) of 35 mm.

With GENTAMICIN the inhibition zone (IZ) (Micrococcus luteus [1]) was 34 mm, the inhibition zone (IZ) (Micrococcus luteus [2]) was 28 mm and the inhibition zone (IZ) (Acinetobacter johnsonii [3]) was 39 mm. The inhibition zone (IZ) (Bacillus subtilis [4]) was 30 mm, the inhibition zone (IZ) (Priestia megaterium [5]) was 36 mm and the inhibition zone (IZ) (Priestia megaterium [6]) was 30 mm. The inhibition zone (IZ) (Acinetobacter johnsonii [7]) was 31 mm, the inhibition zone (IZ) (Bacillus cereus [8]) was 26 mm and the inhibition zone (IZ) (Bacillus mycoides [9]) was 28 mm. The inhibition zone (IZ) (Micrococcus luteus [10]) was 28 mm, the inhibition zone (IZ) (Bacillus [11]) was 35 mm and the inhibition zone (IZ) (Bacillus cereus [12]) was 29 mm. The inhibition zone (IZ) (Micrococcus luteus [13]) was 38 mm, the inhibition zone (IZ) (Bacillus subtilis [14]) was 27 mm and the inhibition zone (IZ) (Bacillus [15]) was 29 mm. For the same compound, the inhibition zone (IZ) (Bacillus mycoides [16]) was 32 mm.

Reference: ChEMBL document CHEMBL1932986, “Synthesis and in vitro antimycobacterial activity of compounds derived from (R)- and (S)-2-amino-1-butanol - The crucial role of the configuration” (Eur J Med Chem, 2012)
